Assay results: PMC6459613 (ACS chemical biology, 2012)
“And” between values parts separate entries of the source, which are not always exact repeats. Identical values can stand only once. Values belong to the compound of their own block, whether it stands above or below them.

Tests used:
[1] = tested on: JNK pathway in HEK293 cells; assay: Western blot of phospho-JNK and phospho-c-Jun in anisomycin-treated HEK293 cells; assay type: cell-based; conditions: for activation (phosphorylation) of JNK isoforms / phosphorylation of c-Jun (phospho-Ser-63): HEK293, 5-100 μM, 12 hours, then anisomycin
Method in brief: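 HEK293 cells were pretreated for 12 hours with DMSO or test compound at 5-100 μM. The JNK pathway was then induced with anisomycin (50-100 nM) for 5-10 minutes before lysis. Western blots detected phospho-JNK and phospho-c-Jun, and an ED50 was estimated.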

MDA-MB-231 cells [2] = assay: Transwell chemotactic cell migration assay; assay type: cell-based, human; conditions: for inhibition of migration: overnight, migration in response to serum
Method in brief: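 Chemotactic migration of MDA-MB-231 cells was measured in transwells. Cells were treated overnight with DMSO or test compound at 50 or 100 μM, and viability was monitored. Migrated cells on the membrane underside were stained with crystal violet. Three independent repeats.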

MDA-MB-231 cells [3] = assay: Cell viability monitored during migration and wound assays; assay type: cell-based, human; conditions: for cell viability during the migration assay: transwell assay, 50 and 100 μM; for cell viability during the wound assay: up to 200 μM
RAW264.7 cells = conditions: LPS-stimulated RAW264.7 cells; cited from earlier work
JNK2α2 in HEK293T cells = assay: Western blot in HEK293T cells transfected with WT-JNK2α2; assay type: cell-based; conditions: for JNK2α2 autophosphorylation: HEK293T over-expressing JNK2α2, without anisomycin
Method in brief: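 HEK293T cells were transfected with wild-type JNK2α2 or empty pcDNA3 vector. They were treated with DMSO or varying test compound concentrations without anisomycin, or with an ATP-competitive reference JNK inhibitor with and without anisomycin. Western blots assessed JNK2α2 autophosphorylation and c-Jun phosphorylation, from which an ED50 was estimated.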

JNK [4] = conditions: read-out: in-vitro cell-free IC50; ATP-competitive; cited from earlier work
[5] = tested on: JNK activity in Jurkat T cells; conditions: cited from earlier work
JNK2α2 (Y130A) = assay: c-Jun phosphorylation in HEK293T cells transfected with JNK2α2; assay type: cell-based; conditions: 0-100 μM
Method in brief: (§1)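 HEK293T cells were transfected with JNK2α2 DRS mutants (Y130A or C163A) or empty pcDNA3 vector and treated with test compound (0–100 μM). Western blots tracked JNK autophosphorylation and c-Jun phosphorylation, compared with non-transfected cells. Results are representative of three independent experiments.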

JNK3 = JNK3 (Homo sapiens, UniProt P53779); assay: Phosphorylation of GST-c-Jun; assay type: biochemical
Method in brief: (§2)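 Activated JNK isoforms phosphorylated GST-c-Jun (1-221) at 2 μM across a dose range of test compound. Dose-response data were fitted to V0 = V00 − V00·i/(i+K50) + V′, where K50 is the half-maximal concentration and V′ is the residual rate at saturating inhibitor.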

p38MAPKβ = p38MAPKβ (Homo sapiens, UniProt Q15759); assay: MAP kinase selectivity assay, p38MAPKβ; assay type: biochemical
[6] = tested on: Akt phosphorylation mediated by JNK2α2; assay: Akt phosphorylation at Ser-473 in HEK293T cells transfected with WT-JNK2α2; assay type: cell-based; conditions: HEK293T transfected with WT-JNK2α2, without anisomycin
Method in brief: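 Wild-type JNK2α2 was transfected into HEK293T cells. Cells were exposed to DMSO vehicle or a series of test compound concentrations, with no anisomycin stimulation. Akt activation was followed as phosphorylation at Ser-473.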

WT-MKK4 = WT-MKK4 (Homo sapiens, UniProt P45983); assay: Phosphorylation of inactive JNK1 by active MKK4; assay type: biochemical
p38MAPKγ = p38MAPKγ (Homo sapiens, UniProt P53778); assay: MAP kinase selectivity assay, p38MAPKγ; assay type: biochemical
MDA-MB-231 cells [7] = assay: Scratch wound closure assay; assay type: cell-based, human; conditions: 100 and 200 μM, 24 hrs post-wounding
Method in brief: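 MDA-MB-231 cells were pretreated with graded concentrations of test compound. A scratch wound was then made and medium was replaced with 1% FBS-containing medium. Wound closure was measured at 0 and 24 h post-wounding, with viability checked alongside. Three independent experiments.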

[8] = tested on: activated JNK1, JNK2 and JNK3; assay type: biochemical; conditions: read-out: IC50 values; range over JNK1, JNK2 and JNK3; GST-c-Jun 2 μM
Method in brief: as §2

JNK1 = JNK1 (Homo sapiens, UniProt P45983); assay: Phosphorylation of GST-c-Jun; assay type: biochemical
Method in brief: as §2

JNK [9] = assay: Steady-state kinetic analysis of c-Jun phosphorylation; assay type: biochemical; conditions: partial competitive inhibition model
Method in brief: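 Initial velocities were measured with c-Jun varied at 0.63-20 μM and test compound fixed at several levels (0-50 μM), with saturating MgATP at 0.5 mM. Rates came from linear least-squares fits of product versus time. Double-reciprocal plots were checked for linearity. Data were fitted by nonlinear least squares to a partial competitive inhibition equation.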

WT-MKK7 = WT-MKK7 (Homo sapiens, UniProt P45983); assay: Phosphorylation of inactive JNK1 by active MKK7; assay type: biochemical
ERK1 = ERK1 (Homo sapiens, UniProt P27361); assay: MAP kinase selectivity assay, ERK1; assay type: biochemical
ERK2 = ERK2 (Homo sapiens, UniProt P28482); assay: MAP kinase selectivity assay, ERK2; assay type: biochemical
p38MAPKδ = p38MAPKδ (Homo sapiens, UniProt O15264); assay: MAP kinase selectivity assay, p38MAPKδ; assay type: biochemical
JNK2α2 (C163A) = assay: c-Jun phosphorylation in HEK293T cells transfected with JNK2α2; assay type: cell-based; conditions: 0-100 μM
Method in brief: as §1

ERK2 pathway = assay: ERK pathway specificity in HEK293 cells, EGF induced; assay type: cell-based; conditions: 100 μM
Method in brief: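 HEK293 cells received DMSO or test compound (0-100 μM) for 12 hours. The ERK pathway was then induced with 50 ng EGF for 5-10 minutes and cells were lysed. Lysates were run on 10% SDS-PAGE and western blotted for phospho-ERK and phospho-p90RSK.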

GST-JNK1 = conditions: read-out: IC50 for displacing biotinylated pepJIP1 from GST-JNK1; cited from earlier work

Chain of WT-MKK4 (P45983 whole entry): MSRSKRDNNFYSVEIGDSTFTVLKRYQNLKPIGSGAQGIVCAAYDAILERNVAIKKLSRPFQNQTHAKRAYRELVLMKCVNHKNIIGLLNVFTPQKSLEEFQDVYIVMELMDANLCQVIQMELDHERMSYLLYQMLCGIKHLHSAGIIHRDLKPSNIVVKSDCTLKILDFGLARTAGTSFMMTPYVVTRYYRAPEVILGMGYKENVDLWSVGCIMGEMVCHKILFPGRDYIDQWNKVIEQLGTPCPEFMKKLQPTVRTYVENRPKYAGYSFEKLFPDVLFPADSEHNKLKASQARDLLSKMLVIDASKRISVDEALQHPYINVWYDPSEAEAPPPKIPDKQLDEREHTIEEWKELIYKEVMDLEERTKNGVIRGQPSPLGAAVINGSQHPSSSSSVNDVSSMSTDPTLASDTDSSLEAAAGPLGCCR
Chain of JNK3 (P53779 whole entry, canonical isoform): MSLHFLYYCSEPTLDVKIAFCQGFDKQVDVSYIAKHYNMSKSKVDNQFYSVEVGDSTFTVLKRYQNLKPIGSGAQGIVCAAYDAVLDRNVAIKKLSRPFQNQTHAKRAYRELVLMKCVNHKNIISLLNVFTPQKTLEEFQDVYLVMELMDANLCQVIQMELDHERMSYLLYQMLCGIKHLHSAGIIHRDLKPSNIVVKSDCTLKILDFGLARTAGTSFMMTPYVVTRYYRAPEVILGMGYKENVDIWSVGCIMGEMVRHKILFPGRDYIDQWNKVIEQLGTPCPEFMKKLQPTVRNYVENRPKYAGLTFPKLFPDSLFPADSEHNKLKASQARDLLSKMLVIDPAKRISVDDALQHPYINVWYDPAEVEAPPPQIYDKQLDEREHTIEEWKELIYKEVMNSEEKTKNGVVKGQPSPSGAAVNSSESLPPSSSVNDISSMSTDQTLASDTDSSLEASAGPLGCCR
Chain of p38MAPKδ (O15264 whole entry): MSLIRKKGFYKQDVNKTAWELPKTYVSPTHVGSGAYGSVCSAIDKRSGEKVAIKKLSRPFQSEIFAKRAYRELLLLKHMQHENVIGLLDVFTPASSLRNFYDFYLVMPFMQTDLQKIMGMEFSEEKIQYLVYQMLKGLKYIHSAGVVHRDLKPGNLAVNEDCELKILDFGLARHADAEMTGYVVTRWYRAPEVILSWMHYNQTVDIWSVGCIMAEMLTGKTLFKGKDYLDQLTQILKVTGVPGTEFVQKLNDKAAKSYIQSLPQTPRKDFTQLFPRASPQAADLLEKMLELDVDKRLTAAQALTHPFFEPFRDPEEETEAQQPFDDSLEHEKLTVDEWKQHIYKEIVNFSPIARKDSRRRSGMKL
Chain of ERK1 (P27361 whole entry, species assumed): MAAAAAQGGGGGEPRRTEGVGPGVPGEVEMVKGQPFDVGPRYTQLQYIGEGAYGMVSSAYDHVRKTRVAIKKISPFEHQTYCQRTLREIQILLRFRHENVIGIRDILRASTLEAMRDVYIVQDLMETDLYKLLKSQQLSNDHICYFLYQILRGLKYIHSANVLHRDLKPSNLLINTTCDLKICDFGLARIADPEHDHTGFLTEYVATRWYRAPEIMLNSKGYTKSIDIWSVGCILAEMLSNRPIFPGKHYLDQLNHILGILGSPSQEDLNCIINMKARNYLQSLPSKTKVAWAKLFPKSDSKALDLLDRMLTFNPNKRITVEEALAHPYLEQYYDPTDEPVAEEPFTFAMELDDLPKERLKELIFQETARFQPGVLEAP
Chain of p38MAPKγ (P53778 whole entry): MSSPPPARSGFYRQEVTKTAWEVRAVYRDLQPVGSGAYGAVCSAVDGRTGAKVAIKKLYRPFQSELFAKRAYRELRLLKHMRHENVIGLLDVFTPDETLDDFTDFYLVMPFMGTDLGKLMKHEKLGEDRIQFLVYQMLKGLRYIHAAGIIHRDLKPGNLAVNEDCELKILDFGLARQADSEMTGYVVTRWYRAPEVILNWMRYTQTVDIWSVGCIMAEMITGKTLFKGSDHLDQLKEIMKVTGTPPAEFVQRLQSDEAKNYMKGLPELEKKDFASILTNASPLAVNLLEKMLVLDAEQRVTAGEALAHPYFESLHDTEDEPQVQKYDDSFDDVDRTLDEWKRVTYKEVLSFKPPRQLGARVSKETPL
Chain of JNK1 (P45983 whole entry): as the sequence (P45983 whole entry) above
Chain of WT-MKK7 (P45983 whole entry): as above
Chain of ERK2 (P28482 whole entry, species assumed): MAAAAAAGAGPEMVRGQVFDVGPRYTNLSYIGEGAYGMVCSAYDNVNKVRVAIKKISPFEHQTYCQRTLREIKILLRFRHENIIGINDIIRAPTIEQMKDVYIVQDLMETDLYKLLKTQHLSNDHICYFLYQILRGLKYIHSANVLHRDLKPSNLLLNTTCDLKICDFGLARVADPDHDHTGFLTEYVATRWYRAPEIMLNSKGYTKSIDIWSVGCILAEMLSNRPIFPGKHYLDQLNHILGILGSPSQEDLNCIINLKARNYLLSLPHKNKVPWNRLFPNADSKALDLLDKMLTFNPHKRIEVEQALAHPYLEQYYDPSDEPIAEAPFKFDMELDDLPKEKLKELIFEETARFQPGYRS
Chain of p38MAPKβ (Q15759 whole entry): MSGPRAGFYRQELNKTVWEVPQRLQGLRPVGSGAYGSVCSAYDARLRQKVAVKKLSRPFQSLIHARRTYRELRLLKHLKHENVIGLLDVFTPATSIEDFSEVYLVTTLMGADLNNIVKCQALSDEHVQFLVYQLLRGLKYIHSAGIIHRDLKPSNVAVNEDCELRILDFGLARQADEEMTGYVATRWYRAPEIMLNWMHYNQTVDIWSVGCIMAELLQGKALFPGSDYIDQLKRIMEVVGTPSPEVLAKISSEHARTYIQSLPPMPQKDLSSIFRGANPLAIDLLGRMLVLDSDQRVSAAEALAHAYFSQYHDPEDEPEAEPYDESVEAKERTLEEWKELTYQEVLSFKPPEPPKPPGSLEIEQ

Compound: (+)-zuonin A
activation (phosphorylation) of JNK isoforms [1]: inhibits neither JNK activation nor c-Jun phosphorylation | phosphorylation of c-Jun (phospho-Ser-63) [1]: inhibits neither JNK activation nor c-Jun phosphorylation | effect on cell migration (MDA-MB-231 cells [2]; 50 and 100 μM): able to mildly suppress cell migration | cell viability during the migration assay (MDA-MB-231 cells [3]): unaffected | cell viability during the wound assay (MDA-MB-231 cells [3]): unaffected

Compound: COc1cc([C@H]2O[C@H](c3ccc4c(c3)OCO4)[C@H](C)[C@H]2C)ccc1O[C@H](C)[C@@H](O)c1ccc2c(c1)OCO2 [saucerneol F]
nitric oxide (NO) production (RAW264.7 cells): inhibits nitric oxide (NO) production in a dose-dependent manner

Compound: Oc1c2ccccc2c2c3c(cccc13)N=N2 [SP600125, reference compound]
JNK2α2 phosphorylation in cells stimulated using anisomycin (JNK2α2 in HEK293T cells; HEK293T over-expressing JNK2α2, with anisomycin): no longer able to inhibit | JNK2α2 autophosphorylation (JNK2α2 in HEK293T cells): autophosphorylation was inhibited | IC50 (JNK [4]): 0.04 to 0.1 µM | ED50 for JNK activity [5]: ~10 µM

% Inhibition at Saturating (−)-zuonin A (200 μM) (JNK3; 200 μM): 73% | IC50 (JNK3; GST-c-Jun 2 μM): 1.74 ± 0.16 µM | % Inhibition at Saturating (−)-zuonin A (200 μM) (p38MAPKβ): 15% | % Inhibition at Saturating (−)-zuonin A (200 μM) (WT-MKK4; 200 μM, phosphorylation of JNK): 77% | IC50 (WT-MKK4; inhibits the phosphorylation of JNK (inactive JNK1) by MKK4): ~1.8 µM and 1.8 µM | IC50 (p38MAPKγ): > 200 µM | % Inhibition at Saturating (−)-zuonin A (200 μM) (p38MAPKγ; 200 μM): 10% | IC50 [8]: 1.7 to 2.9 µM | % Inhibition at Saturating (−)-zuonin A (200 μM) (JNK1; 200 μM): 75% | IC50 (JNK1; GST-c-Jun 2 μM): 1.7 ± 0.26 µM | % Inhibition at Saturating (−)-zuonin A (200 μM) (WT-MKK7; 200 μM, phosphorylation of JNK): 50% | IC50 (WT-MKK7; inhibits the phosphorylation of JNK (inactive JNK1) by MKK7): 1.99 ± 0.15 µM | IC50 (ERK1): > 200 µM | % Inhibition at Saturating (−)-zuonin A (200 μM) (ERK1; 200 μM): 10% | IC50 (ERK2): > 200 µM | % Inhibition at Saturating (−)-zuonin A (200 μM) (ERK2; 200 μM): 10% | IC50 (p38MAPKδ): > 200 µM | % Inhibition at Saturating (−)-zuonin A (200 μM) (p38MAPKδ; 200 μM): 10%
Compound: (−)-zuonin A
sensitivity of c-Jun phosphorylation (JNK2α2 (Y130A)): more sensitive | activation (phosphorylation) of JNK isoforms [1]: blunts the activation of the JNK isoforms in cells in a dose-dependent manner | phosphorylation of c-Jun (phospho-Ser-63) [1]: clearly blunted | ED50 for inhibiting JNK phosphorylation ([1]; HEK293 cells, stimulation by anisomycin): around 25 μM | Akt phosphorylation (Ser-473) mediated by JNK2α2 [6]: able to inhibit Akt phosphorylation | wound closure (MDA-MB-231 cells [7]): sufficient to inhibit wound closure | JNK2α2 autophosphorylation (JNK2α2 in HEK293T cells): unable to inhibit JNK2α2 autophosphorylation even at a concentration of 100 μM | ED50 for phosphorylation of c-Jun mediated by over-expressed JNK2α2 (JNK2α2 in HEK293T cells; HEK293T, without anisomycin): approximately 25 μM | inhibition of migration (MDA-MB-231 cells [2]; 50 μM): approximately 45% | inhibition of migration (MDA-MB-231 cells [2]; 100 μM): ~80% | cell viability during the migration assay (MDA-MB-231 cells [3]): unaffected | cell viability during the wound assay (MDA-MB-231 cells [3]): unaffected | α (factor by which affinity of JNK for c-Jun is weakened) (JNK [9]): ~5 | β (effect on kcat) (JNK [9]): 1 | sensitivity of c-Jun phosphorylation (JNK2α2 (C163A)): unresponsive | phosphorylation of ERK or its protein substrate p-90RSK (ERK2 pathway): no effect

Compound: O=c1[nH]nc(Sc2ncc([N+](=O)[O-])s2)n1-c1ccc2c(c1)OCCO2 [BI-78D3]
IC50 (GST-JNK1): 0.5 µM
